Assay results: ChEMBL document CHEMBL4411297, “Discovery, synthesis and anti-atherosclerotic activities of a novel selective sphingomyelin synthase 2 inhibitor” (Eur J Med Chem, 2019)
The source made the active and inactive calls. The calls are words filed in the database; no cut-off is given here.

What was measured:
[1] = molecular target: T1, Phosphatidylcholine:ceramide cholinephosphotransferase 2 (Homo sapiens) (UniProt Q8NHU3); experiment: (§1) Inhibition of purified SMS2 (unknown origin) using C6-NBD-Ceramide and DMPC as substrates preincubated for 5 mins followed by substrate addition and measured after 30 mins by TLC or HPLC method
T1 sequence (whole entry): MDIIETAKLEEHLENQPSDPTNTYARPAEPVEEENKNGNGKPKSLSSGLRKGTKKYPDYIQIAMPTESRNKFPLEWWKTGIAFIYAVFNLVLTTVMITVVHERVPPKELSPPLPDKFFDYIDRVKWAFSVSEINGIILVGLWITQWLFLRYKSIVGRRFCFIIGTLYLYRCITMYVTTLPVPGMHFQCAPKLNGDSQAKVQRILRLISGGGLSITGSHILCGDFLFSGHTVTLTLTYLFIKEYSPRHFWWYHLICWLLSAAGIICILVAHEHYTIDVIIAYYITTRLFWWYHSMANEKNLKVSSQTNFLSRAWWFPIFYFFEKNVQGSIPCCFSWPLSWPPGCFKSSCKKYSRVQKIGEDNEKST
In short: (§2)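 Purified SMS1 or SMS2 in DDM detergent buffer; inhibitor in DMSO pre-incubated 5 min at room temperature, then C6-NBD-ceramide and DMPC added, 30 min at 37 °C; ethanol quench, TLC or HPLC read-out. Activity expressed as percent of no-inhibitor vehicle; IC50 from ten (SMS1) or eight (SMS2) concentrations, mean ± SD, n = 3.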

[2] = molecular target: T2, Phosphatidylcholine:ceramide cholinephosphotransferase 2 (Homo sapiens, UniProt Q8NHU3); experiment: as §1; in short: as §2
T2 sequence (Q8NHU3 whole entry): T1 sequence (whole entry)

[3] = Apparent volume of distribution during terminal phase in C57BL/6J mouse at 100 mg/kg/day, ig by HPLC-MS/MS analysis; format: ADME, organism-based; conditions: in vivo, po, read-out: Vz/F
In short: (§3)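 Male C57BL/6J mice, six to eight weeks old, about 20 g, fasted 12 h with free water. Given a single intragastric dose of 25, 50 or 100 mg/kg in 10% DMSO/30% PEG-100/0.9% NaCl. Blood taken retro-orbitally at 5 min to 8 h. Plasma protein-precipitated with methanol plus internal standard, then HPLC-MS/MS on a C18 column. Noncompartmental analysis, n = 6.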

[4] = Cmax in C57BL/6J mouse at 50 mg/kg/day, ig by HPLC-MS/MS analysis; format: ADME, organism-based; parameters: dose 50 mg/kg/day, route intragastric; conditions: in vivo, po; in short: as §3
[5] = Dose normalized AUC (0 to 8 hrs) in C57BL/6J mouse at 25 mg/kg/day, ig by HPLC-MS/MS analysis; format: ADME, organism-based; conditions: in vivo, po; in short: as §3
[6] = Cmax in C57BL/6J mouse at 25 mg/kg/day, ig by HPLC-MS/MS analysis; format: ADME, organism-based; parameters: dose 25 mg/kg/day, route intragastric; conditions: in vivo, po; in short: as §3
[7] = Apparent volume of distribution during terminal phase in C57BL/6J mouse at 25 mg/kg/day, ig by HPLC-MS/MS analysis; format: ADME, organism-based; conditions: in vivo, po, read-out: Vz/F; in short: as §3
Mus musculus [8] = experiment: Effect on body weight in apoE knockout mouse fed with western-type diet at 12.5 to 40 mg/kg/day, ig for 7 weeks; format: ADME, organism-based; conditions: in vivo, po, 1176 h
In short: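 ApoE KO mice on Western-type diet, dosed by gavage daily at 12.5 or 40 mg/kg for 7 weeks. Body weight recorded weekly throughout dosing and compared with vehicle, 10 mice per group.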

Mus musculus [9] = experiment: Effect on plasma AST level in apoE knockout mouse fed with western-type diet at 12.5 to 40 mg/kg/day, ig for 7 weeks; format: ADME, organism-based; conditions: in vivo, po, 1176 h
In short: (§4)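 ApoE KO mice on Western-type diet, dosed by gavage at 12.5 or 40 mg/kg/day for 7 weeks, n = 10. Blood collected at 20 weeks of age. Plasma SM measured by a previously reported method. ALT and AST read on an automated biochemical analyzer.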

Mus musculus [10] = experiment: Anti-atherosclerotic activity in apoE knockout mouse fed with western-type diet assessed as reduction in liver SMS activity at 12.5 mg/kg/day, ig for 7 weeks relative to control; format: functional; parameters: scale not given: the % may be the effect or the level left
In short: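 ApoE KO mice on Western-type diet, dosed by gavage at 12.5 or 40 mg/kg/day for 7 weeks, n = 10. Liver homogenized at 200 mg/ml in 50 mM Tris-HCl pH 7.4, 1 mM EDTA, 250 mM sucrose. C6-NBD-ceramide and DMPC added, incubated at 37 °C, quenched with ethanol. Product read by TLC or HPLC, relative to vehicle.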

Mus musculus [11] = experiment: Anti-atherosclerotic activity in ig dosed apoE knockout mouse fed with western-type diet assessed as reduction in plasma sphingomyelin level; format: functional, organism-based; in short: as §4
Mus musculus [12] = experiment: Anti-atherosclerotic activity in apoE knockout mouse fed with western-type diet assessed as reduction in CD11b+/CD11c+ dendritic cells at 12.5 mg/kg/day, ig for 7 weeks by flow cytometric analysis; format: functional, organism-based
In short: (§5)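 ApoE KO mice started at 8 weeks old on Western-type diet for 6 weeks. Then dosed by gavage daily with vehicle, 12.5 or 40 mg/kg for 7 weeks with the diet continued, 10 mice per group. Blood single-cell suspensions stained with antibodies in PBS and analysed by flow cytometry. Mean ± SD, n = 5.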

Mus musculus [13] = experiment: Anti-atherosclerotic activity in apoE knockout mouse fed with western-type diet assessed as reduction in CD11b+/Ly6C++/Ly6G+ dendritic cells at 40 mg/kg/day, ig for 7 weeks by flow cytometric analysis relative to control; format: functional; parameters: scale not given: the % may be the effect or the level left; in short: as §5
Mus musculus [14] = experiment: Anti-atherosclerotic activity in apoE knockout mouse fed with western-type diet assessed as reduction in lesions in whole aorta at 12.5 mg/kg/day, ig for 7 weeks by oil-red O staining-based assay relative to control; format: functional; parameters: scale not given: the % may be the effect or the level left
In short: (§6)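 ApoE KO mice fed Western-type diet, then given 12.5 or 40 mg/kg/day by gavage in 30% PEG-400/10% DMSO/0.9% NaCl for 7 weeks. Aortic root: H&E-stained 4 µm sections, mean lesion area from 6 sections per animal. Whole aorta: en face Oil Red O staining, percentage of area stained. Compared with vehicle, n = 10.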

Mus musculus [15] = experiment: Anti-atherosclerotic activity in apoE knockout mouse fed with western-type diet assessed as reduction in lesions in whole aorta at 40 mg/kg/day, ig for 7 weeks by oil-red O staining-based assay relative to control; format: functional; parameters: scale not given: the % may be the effect or the level left; in short: as §6

inhibition [1]: Dose-dependent effect | IC50 [2]: 0.091 µM | Vd/F [3]: 28.8 L | Cmax [4]: 6120 ng/mL | AUC/dose [5]: 0.08 µg·h/mL | Cmax [6]: 2530 ng/mL | Vd/F [7]: 51.4 L
Compound: CCc1ccccc1COc1ccccc1C(=O)Nc1cccnc1
Activity (Mus musculus [8]): Non-Toxic | Activity (Mus musculus [9]): Non-Toxic | Activity (Mus musculus [10]): 35% | Activity (Mus musculus [11]): Dose-dependent effect | Activity (Mus musculus [12]): inactive | Activity (Mus musculus [13]): 43% | Activity (Mus musculus [14]): 32% | Activity (Mus musculus [15]): 41%
